Measurements: ChEMBL document CHEMBL1687796, “Synthesis and spectrum of the neoglycoside ACHN-490” (2010)
Converted amounts (≈) assume the structure as drawn.

Key:
Type in all cases: functional
Serratia sp. = assay: Antibacterial activity against Serratia spp. by broth microdilution method
Outline: (§1)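 MICs were determined by CLSI broth microdilution against clinical isolate panels that included aminoglycoside-resistant isolates. […] MIC90 was derived per group and not calculated when n was <10. Imipenem, ceftobiprole, ciprofloxacin and tigecycline MICs were also determined for the resistant isolates.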

Acinetobacter sp. = assay: Antibacterial activity against Acinetobacter spp. by broth microdilution method; outline: as §1
[1] = Antibacterial activity against indole positive Proteae by broth microdilution method; outline: as §1
Klebsiella sp. = assay: Antibacterial activity against Klebsiella spp. by broth microdilution method; outline: as §1
Proteus mirabilis = assay: Antibacterial activity against Proteus mirabilis by broth microdilution method; outline: as §1
Escherichia coli [2] = assay: Antibacterial activity against Escherichia coli by broth microdilution method; outline: as §1
Citrobacter = assay: Antibacterial activity against Citrobacter spp. by broth microdilution method; outline: as §1
Staphylococcus sp. = assay: Antibacterial activity against Staphylococcus spp. by broth microdilution method; outline: as §1
Enterobacter sp. = assay: Antibacterial activity against Enterobacter spp. by broth microdilution method; outline: as §1
Pseudomonas aeruginosa [3] = assay: Antibacterial activity against Pseudomonas aeruginosa by broth microdilution method; outline: as §1
Staphylococcus aureus [4] = assay: Antibacterial activity against aminoglycoside-resistant Staphylococcus aureus expressing APH(2'') + AAC(6')-1 by broth microdilution method
Outline: (§2)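 Clinical aminoglycoside-resistant isolates were each carrying a single aminoglycoside-modifying enzyme. […] MICs were determined by CLSI broth microdilution.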

Pseudomonas aeruginosa [5] = assay: Antibacterial activity against Pseudomonas aeruginosa ATCC 27853 by broth microdilution method
Escherichia coli [6] = assay: Antibacterial activity against aminoglycoside-resistant Escherichia coli expressing ANT(2'')-1 by broth microdilution method; outline: as §2
Klebsiella aerogenes [7] = assay: Antibacterial activity against aminoglycoside-resistant Enterobacter aerogenes expressing AAC(3)-2 by broth microdilution method; outline: as §2
Serratia liquefaciens = assay: Antibacterial activity against aminoglycoside-resistant Serratia liquefaciens expressing AAC(3)-2 by broth microdilution method; outline: as §2
Escherichia coli [8] = assay: Antibacterial activity against aminoglycoside-resistant Escherichia coli expressing AAC(6')-1 by broth microdilution method; outline: as §2
Acinetobacter = assay: Antibacterial activity against aminoglycoside-resistant Acinetobacter spp. expressing APH(3')-6 by broth microdilution method; outline: as §2
Escherichia coli [9] = assay: Antibacterial activity against aminoglycoside-resistant Escherichia coli expressing ANT(6')-1 by broth microdilution method; outline: as §2
Pseudomonas aeruginosa [10] = assay: Antibacterial activity against aminoglycoside-resistant Pseudomonas aeruginosa expressing AAC(6')-2 by broth microdilution method; outline: as §2
Klebsiella oxytoca [11] = assay: Antibacterial activity against aminoglycoside-resistant Klebsiella oxytoca expressing AAC(6')-1 by broth microdilution method; outline: as §2
Pseudomonas aeruginosa [12] = assay: Antibacterial activity against Pseudomonas aeruginosa expressing mexXY operon by broth microdilution method
Outline: (§3)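 MICs were measured by broth microdilution following CLSI guidance. The strains formed a 25-strain screening panel with diverse aminoglycoside resistance mechanisms. The panel included Gram-negative and S. aureus strains carrying key aminoglycoside-modifying enzymes, strains with altered permeability or efflux, and an armA ribosomal methyltransferase strain.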

Escherichia coli [13] = assay: Antibacterial activity against aminoglycoside-resistant Escherichia coli expressing AAC(3)-4 by broth microdilution method; outline: as §2
Staphylococcus aureus [14] = assay: Antibacterial activity against aminoglycoside-resistant Staphylococcus aureus expressing ANT(4',4'')-2 by broth microdilution method; outline: as §2
Klebsiella pneumoniae [15] = assay: Antibacterial activity against aminoglycoside-resistant Klebsiella pneumoniae expressing AAC(6')-1 by broth microdilution method; outline: as §2
Pseudomonas aeruginosa [16] = assay: Antibacterial activity against efflux pump deficient Pseudomonas aeruginosa by broth microdilution method
Citrobacter freundii [17] = assay: Antibacterial activity against aminoglycoside-resistant Citrobacter freundii expressing AAC(6')-1 by broth microdilution method; outline: as §2
Klebsiella oxytoca [18] = assay: Antibacterial activity against aminoglycoside-resistant Klebsiella oxytoca expressing AAC(3)-2 by broth microdilution method; outline: as §2
Pseudomonas aeruginosa [19] = assay: Antibacterial activity against aminoglycoside-resistant Pseudomonas aeruginosa expressing ANT(2'')-1 by broth microdilution method; outline: as §2
[20] = test system: Staphylococcus epidermidis; assay: Antibacterial activity against aminoglycoside-resistant Staphylococcus epidermidis expressing APH(2'') + AAC(6')-1 by broth microdilution method; outline: as §2
Escherichia coli [21] = assay: Antibacterial activity against aminoglycoside-resistant Escherichia coli expressing ANT(3)-2 by broth microdilution method; outline: as §2
Acinetobacter baumannii [22] = assay: Antibacterial activity against aminoglycoside-susceptible Acinetobacter baumannii by broth microdilution method
Acinetobacter baumannii [23] = assay: Antibacterial activity against aminoglycoside-resistant Acinetobacter baumannii expressing ANT(2'')-1 by broth microdilution method; outline: as §2
Pseudomonas aeruginosa [24] = assay: Antibacterial activity against Pseudomonas aeruginosa expressing AAC(3)-1 by broth microdilution method
Klebsiella pneumoniae [25] = assay: Antibacterial activity against aminoglycoside-resistant Klebsiella pneumoniae expressing AAC(3)-2 by broth microdilution method; outline: as §2
Pseudomonas aeruginosa [26] = assay: Antibacterial activity against Pseudomonas aeruginosa expressing AAC(6')-2 by broth microdilution method
Staphylococcus aureus [27] = assay: Antibacterial activity against aminoglycoside-resistant Staphylococcus aureus expressing APH(2'') + AAC(6') by broth microdilution method; outline: as §3
Escherichia coli [28] = assay: Antibacterial activity against aminoglycoside-resistant Escherichia coli expressing armA methylase by broth microdilution method; outline: as §3
Klebsiella pneumoniae [29] = assay: Antibacterial activity against aminoglycoside-resistant Klebsiella pneumoniae expressing AAC(3)-4 by broth microdilution method; outline: as §2
Pseudomonas aeruginosa [30] = assay: Antibacterial activity against wild type Pseudomonas aeruginosa expressing efflux pump by broth microdilution method
Outline: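 MIC was determined by CLSI broth microdilution, read in μg/ml. The strain came from a 25-strain screening panel with diverse aminoglycoside resistance mechanisms. The panel included strains with changes in permeability or efflux, key aminoglycoside-modifying enzymes and an armA methyltransferase strain.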

Citrobacter freundii [31] = assay: Antibacterial activity against aminoglycoside-resistant Citrobacter freundii expressing AAC(3)-2 by broth microdilution method; outline: as §2
[32] = test system: Staphylococcus epidermidis; assay: Antibacterial activity against aminoglycoside-resistant Staphylococcus epidermidis expressing ANT(4',4'')-2 by broth microdilution method; outline: as §2
Enterobacter cloacae [33] = assay: Antibacterial activity against aminoglycoside-resistant Enterobacter cloacae expressing AAC(6')-1 by broth microdilution method; outline: as §2
Enterobacter cloacae [34] = assay: Antibacterial activity against aminoglycoside-resistant Enterobacter cloacae expressing AAC(3)-2 by broth microdilution method; outline: as §2
Acinetobacter baumannii [35] = assay: Antibacterial activity against aminoglycoside-resistant Acinetobacter baumannii expressing […] by broth microdilution method; outline: as §2
Acinetobacter baumannii [36] = assay: Antibacterial activity against Acinetobacter baumannii ATCC 19606 by broth microdilution method; details: ATCC 19606 = CIP 70.34 = JCM 6841; outline: as §3
Klebsiella pneumoniae [37] = assay: Antibacterial activity against Klebsiella pneumoniae ATCC 10031 by broth microdilution method; outline: as §3
Escherichia coli [38] = assay: Antibacterial activity against aminoglycoside-resistant Escherichia coli expressing AAC(3)-2 by broth microdilution method; outline: as §2
Escherichia coli [39] = assay: Antibacterial activity against Escherichia coli ATCC 25922 by broth microdilution method; outline: as §3
Klebsiella aerogenes [40] = assay: Antibacterial activity against aminoglycoside-resistant Enterobacter aerogenes expressing AAC(6')-1 by broth microdilution method; outline: as §2
Serratia marcescens [41] = assay: Antibacterial activity against aminoglycoside-resistant Serratia marcescens expressing AAC(6')-1 by broth microdilution method; outline: as §2
Pseudomonas aeruginosa [42] = assay: Antibacterial activity against Pseudomonas aeruginosa expressing ANT(4')-2 by broth microdilution method; outline: as §3
[43] = test system: Staphylococcus epidermidis; assay: Antibacterial activity against aminoglycoside-resistant Staphylococcus epidermidis expressing APH(3')-3 by broth microdilution method
Klebsiella pneumoniae [44] = assay: Antibacterial activity against aminoglycoside-resistant Klebsiella pneumoniae expressing AAC(3)-1 by broth microdilution method; outline: as §2
Acinetobacter baumannii [45] = assay: Antibacterial activity against aminoglycoside-resistant Acinetobacter baumannii expressing APH(3')-6 by broth microdilution method; outline: as §2
Serratia marcescens [46] = assay: Antibacterial activity against aminoglycoside-resistant Serratia marcescens expressing ANT(2''), AAC(6') by broth microdilution method; outline: as §3
[47] = test system: Acinetobacter calcoaceticus; assay: Antibacterial activity against aminoglycoside-resistant Acinetobacter calcoaceticus expressing AAC(6')-1 by broth microdilution method; outline: as §2
[48] = Serratia sp. (in: enterobacteria)

## CN(C)c1cc(NC(=O)CNC(C)(C)C)c(O)c2c1C[C@H]1C[C@H]3[C@H](N(C)C)C(O)=C(C(N)=O)C(=O)[C@@]3(O)C(O)=C1C2=O [TIGECYCLINE]
Serratia sp.; [48]
  MIC50: 2 µg/mL (≈ 3.41 µM)
Acinetobacter sp.
  MIC50: 2 µg/mL (≈ 3.41 µM)
  MIC90: 16 µg/mL (≈ 27.3 µM)
[1]
  MIC50: 2 µg/mL (≈ 3.41 µM)
Klebsiella sp.
  MIC50: 1 µg/mL (≈ 1.71 µM)
  MIC90: 2 µg/mL (≈ 3.41 µM)
Proteus mirabilis
  MIC50: 4 µg/mL (≈ 6.83 µM)
  MIC90: 8 µg/mL (≈ 13.7 µM)
Escherichia coli [2]
  MIC50: 0.25 µg/mL (≈ 0.427 µM)
  MIC90: 0.5 µg/mL (≈ 0.854 µM)
Citrobacter
  MIC50: 0.5 µg/mL (≈ 0.854 µM)
Staphylococcus sp.
  MIC50: 0.25 µg/mL (≈ 0.427 µM)
  MIC90: 0.5 µg/mL (≈ 0.854 µM)
Enterobacter sp.
  MIC50: 0.5 µg/mL (≈ 0.854 µM)
  MIC90: 4 µg/mL (≈ 6.83 µM)
Pseudomonas aeruginosa [3]
  MIC50: 16 µg/mL (≈ 27.3 µM)
  MIC90: > 16 µg/mL

## O=C(O)c1cn(C2CC2)c2cc(N3CCNCC3)c(F)cc2c1=O [CIPROFLOXACIN]
Serratia sp.; [48]
  MIC50: 4 µg/mL (≈ 12.1 µM)
Acinetobacter sp.
  MIC50: > 16 µg/mL
  MIC90: > 16 µg/mL
[1]
  MIC50: 16 µg/mL (≈ 48.3 µM)
Klebsiella sp.
  MIC50: 16 µg/mL (≈ 48.3 µM)
  MIC90: > 16 µg/mL
Proteus mirabilis
  MIC50: 2 µg/mL (≈ 6.04 µM)
  MIC90: > 16 µg/mL
Escherichia coli [2]
  MIC50: > 16 µg/mL
  MIC90: > 16 µg/mL
Citrobacter
  MIC50: 8 µg/mL (≈ 24.1 µM)
Staphylococcus sp.
  MIC50: 16 µg/mL (≈ 48.3 µM)
  MIC90: > 16 µg/mL
Enterobacter sp.
  MIC50: 1 µg/mL (≈ 3.02 µM)
  MIC90: > 16 µg/mL
Pseudomonas aeruginosa [3]
  MIC50: 8 µg/mL (≈ 24.1 µM)
  MIC90: > 16 µg/mL

## GENTAMICIN
Staphylococcus aureus [4]
  MIC: 50 µg/mL
Pseudomonas aeruginosa [5]
  MIC: 1 µg/mL
Serratia sp.
  MIC50: 64 µg/mL
Escherichia coli [6]
  MIC: > 64 µg/mL
Klebsiella aerogenes [7]
  MIC: 62 µg/mL
Serratia liquefaciens
  MIC: 62 µg/mL
Acinetobacter sp.
  MIC50: > 64 µg/mL
  MIC90: > 64 µg/mL
Escherichia coli [8]
  MIC: 1 µg/mL
Acinetobacter
  MIC: 1 µg/mL
Escherichia coli [9]
  MIC: 4 µg/mL
Pseudomonas aeruginosa [10]
  MIC: 64 µg/mL
Klebsiella oxytoca [11]
  MIC: 1 µg/mL
Pseudomonas aeruginosa [12]
  MIC: 2 µg/mL
[1]
  MIC50: > 64 µg/mL
Escherichia coli [13]
  MIC: 16 µg/mL
Klebsiella sp.
  MIC50: 32 µg/mL
  MIC90: > 64 µg/mL
Staphylococcus aureus [14]
  MIC: 1 µg/mL
Klebsiella pneumoniae [15]
  MIC: 1 µg/mL
Pseudomonas aeruginosa [16]
  MIC: 0.125 µg/mL
Citrobacter freundii [17]
  MIC: 1 µg/mL
Klebsiella oxytoca [18]
  MIC: 62 µg/mL
Pseudomonas aeruginosa [19]
  MIC: 56 µg/mL
[20]
  MIC: 50 µg/mL
Proteus mirabilis
  MIC50: 32 µg/mL
  MIC90: > 64 µg/mL
Escherichia coli [21]
  MIC: > 64 µg/mL
Acinetobacter baumannii [22]
  MIC: 1 µg/mL
Acinetobacter baumannii [23]
  MIC: > 64 µg/mL
Pseudomonas aeruginosa [24]
  MIC: 64 µg/mL
Klebsiella pneumoniae [25]
  MIC: 62 µg/mL
Pseudomonas aeruginosa [26]
  MIC: 32 µg/mL
Escherichia coli [2]
  MIC50: 64 µg/mL
  MIC90: > 64 µg/mL
Staphylococcus aureus [27]
  MIC: > 64 µg/mL
Escherichia coli [28]
  MIC: > 64 µg/mL
Klebsiella pneumoniae [29]
  MIC: 16 µg/mL
Pseudomonas aeruginosa [30]
  MIC: 1 µg/mL
Citrobacter freundii [31]
  MIC: 62 µg/mL
[32]
  MIC: 1 µg/mL
Enterobacter cloacae [33]
  MIC: 1 µg/mL
Citrobacter
  MIC50: > 64 µg/mL
Enterobacter cloacae [34]
  MIC: 62 µg/mL
Acinetobacter baumannii [35]
  MIC: 16 µg/mL
Acinetobacter baumannii [36]
  MIC: 16 µg/mL
Staphylococcus sp.
  MIC50: 32 µg/mL
  MIC90: > 64 µg/mL
Klebsiella pneumoniae [37]
  MIC: 0.125 µg/mL
Enterobacter sp.
  MIC50: 32 µg/mL
  MIC90: > 64 µg/mL
Escherichia coli [38]
  MIC: 62 µg/mL
Escherichia coli [39]
  MIC: 1 µg/mL
Klebsiella aerogenes [40]
  MIC: 1 µg/mL
Serratia marcescens [41]
  MIC: 1 µg/mL
Pseudomonas aeruginosa [3]
  MIC50: > 64 µg/mL
  MIC90: > 64 µg/mL
Pseudomonas aeruginosa [42]
  MIC: 4 µg/mL
[43]
  MIC: 1 µg/mL
Klebsiella pneumoniae [44]
  MIC: 32 µg/mL
Acinetobacter baumannii [45]
  MIC: 4 µg/mL
Serratia marcescens [46]
  MIC: 4 µg/mL
[47]
  MIC: 8 µg/mL
